Assay results: the array DNA melting data of Ke et al. (doi:10.1101/2024.01.08.574731)

Tests used:
[1] = folding enthalpy; higher = less favourable; fluorescence melt of hairpins on a sequencing array, two-state fit; details: sodium 0.088 M
Procedure, shortened: (§1)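 Cy3 signals were normalised both to pre-quench Cy3 and to control constructs. They came from library hairpins carrying annealed Cy3 and quencher oligos on a sequenced MiSeq flow cell, imaged in 50 mM Na-HEPES pH 8.0, 25 mM NaCl, in 2.5 °C steps up to 60 °C. Bootstrapped two-state fits gave melting temperature and folding enthalpy, and four replicates were combined by inverse variance. Fitted temperatures were then raised by 9.35 °C to match UV melts.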

[2] = melting temperature; fluorescence melt of hairpins on a sequencing array, two-state fit, raised by 9.35 °C to match UV melts; details: sodium 0.088 M
Procedure, shortened: as §1

| Sequence | folding enthalpy [1] | Tm [2] |
| --- | --- | --- |
| GCCCAGGGAAACCTAGGC (((.(((....))).))) | -21.5 kcal/mol | 43.2 °C |
| GTATTCTCGAAAGAGTAC (((..(((....)))))) | -7.69 kcal/mol | 22.9 °C |
| GTTTAAGGAAACTTAGAC ((.((((....)))).)) | -14.3 kcal/mol | 32.6 °C |
| GATACCGAAAGGTCTATC ((((((....)))..))) | -5.86 kcal/mol | 19.6 °C |
| GATGTTGGAAACAACGTC ((.((((....)))).)) | -26.4 kcal/mol | 49 °C |
| GTACAACGAAAGTTATAC (((.(((....))).))) | -19.1 kcal/mol | 30.4 °C |
| GGAAAGGGAAACCTTTCC (((((((....))))))) | -41.9 kcal/mol | 55.8 °C |
| GGGACACGAAAGTGACCC (((.(((....))).))) | -37.1 kcal/mol | 62.9 °C |
| GTACCGGGAAACCAGTAC ((((.((....)).)))) | -23.5 kcal/mol | 38.4 °C |
| GTTTGCCGAAAGGCTAAC (((.(((....))).))) | -20.1 kcal/mol | 51.7 °C |
| GATCCGCCCCGGATC ((((((...)))))) | -36.8 kcal/mol | 58.4 °C |
| GCCGTCGAAAGACGAGGC ((((((....)))..))) | -17.8 kcal/mol | 55.5 °C |
| GTATTGCCGAAAGGCTAC (((..(((....)))))) | -3.24 kcal/mol | 50 °C |
| GCAACAGCGAAAGCTTGC (((..(((....)))))) | -19.5 kcal/mol | 46.6 °C |
| GATCTAGCGGTAGATC ((((((....)))))) | -32.2 kcal/mol | 44 °C |
| GGTTCGCGAAAGCGCACC (((.(((....))).))) | -29.5 kcal/mol | 55.4 °C |
| GGCGTCACGAAAGTGGCC (((..(((....)))))) | -15.2 kcal/mol | 50.3 °C |
| GGACGCGAAAGCGTATCC ((((((....)))..))) | -9.56 kcal/mol | 37.4 °C |
| ATGAGGAAACTCAT (((((....))))) | -17.6 kcal/mol | 39.6 °C |
| GTTACAGGAAACCGTAAC (((((.(....).))))) | -35.6 kcal/mol | 39.4 °C |
| GGTGACGGAAACATCACC (((((.(....).))))) | -33.1 kcal/mol | 43.7 °C |
| GCCGACGAAAGTCAAGGC ((((((....)))..))) | -31.1 kcal/mol | 55.1 °C |
| GGGCGCGAAAGCGAACCC ((((((....)))..))) | -14 kcal/mol | 59.3 °C |

| Sequence | folding enthalpy [1] | Tm [2] |
| --- | --- | --- |
| GTTCCCGAAAGGGAGAAC ((((((....)))..))) | -10.3 kcal/mol | 38 °C |
| GCCCTAGGAAACTGGGGC ((((.((....)).)))) | -33.7 kcal/mol | 55.4 °C |
| GACAGTGGAAACGCTGTC (((((.(....).))))) | -40.9 kcal/mol | 52.1 °C |
| GCCAAGGGAAACCTCGGC (((.(((....))).))) | -29.2 kcal/mol | 46 °C |
| GATACGGGAAACCATATC ((((.((....)).)))) | -19.3 kcal/mol | 28.2 °C |
| GATCTAGGAAACCAGATC (((((.(....).))))) | -25.3 kcal/mol | 34.6 °C |
| GGAGATGGAAACACCTCC ((((.((....)).)))) | -29.7 kcal/mol | 39.7 °C |
| GCTTACACGAAAGTGAGC (((..(((....)))))) | -16.9 kcal/mol | 38.8 °C |
| GGTCATGGAAACGTGATC (.(((.(....).))).) | -20 kcal/mol | 35.5 °C |
| GCTCACCCGAAAGGGAGC (((..(((....)))))) | -19.4 kcal/mol | 50.2 °C |
| GAATCAGAAATGATTC ((((((....)))))) | -32.9 kcal/mol | 45.6 °C |
| GCGGACGCGAAAGCGCGC (((..(((....)))))) | -17.1 kcal/mol | 62 °C |
| GATCTACCGTAGATC ((((((...)))))) | -31.6 kcal/mol | 39.1 °C |
| CAGACGAAAGTCTG (((((....))))) | -24.4 kcal/mol | 61.9 °C |
| GCTGGGTCGAAAGACAGC (((..(((....)))))) | -19.9 kcal/mol | 46 °C |
| GGGTCTCGAAAGAGGCCC (((.(((....))).))) | -29.1 kcal/mol | 67.7 °C |
| GATCCGACACGGATC ((((((...)))))) | -35.6 kcal/mol | 59.1 °C |
| GCGCGTGGAAACACACGC (((.(((....))).))) | -34.1 kcal/mol | 57.4 °C |
| GCGTGTGGAAACATGCGC (((..((....))..))) | -35.2 kcal/mol | 60.9 °C |
| GCTTCGCGAAAGCGAGC (((.(((....)))))) | -15.6 kcal/mol | 61.4 °C |
| GTTTAACGAAAGTTGAAC (((.(((....))).))) | -29.9 kcal/mol | 44.7 °C |
| GTAAGTGGAAACGTTTAC ((((..(....)..)))) | -10.7 kcal/mol | 27.5 °C |
| GAGCAACGAAAGTTCCTC (((.(((....))).))) | -13.6 kcal/mol | 32.3 °C |

| Sequence | folding enthalpy [1] | Tm [2] |
| --- | --- | --- |
| GATCAGCTCCCTGATC ((((((....)))))) | -32.3 kcal/mol | 49.1 °C |
| GAGTAAGGAAACTTACTC (((((((....))))))) | -43.1 kcal/mol | 52.1 °C |
| GCACTGGGAAACTAGTGC (((((.(....).))))) | -38.9 kcal/mol | 53.2 °C |
| GCTGACGGAAACGCCAGC ((((.((....)).)))) | -42.1 kcal/mol | 55.3 °C |
| GCCCGAGGAAACCCGAGC ((.((.(....).)).)) | -17.1 kcal/mol | 30.8 °C |
| GCTGACCGAAAGGTTAGC (((.(((....))).))) | -33.8 kcal/mol | 58.9 °C |
| GATCTTACGGAAGATC ((((((....)))))) | -29.2 kcal/mol | 44.1 °C |
| GTAGAGGCGAAAGCCTAC (((..(((....)))))) | -8.81 kcal/mol | 38 °C |
| GGAAGTGGAAACGCTTTC (.(((.(....).))).) | -19.6 kcal/mol | 31.4 °C |
| GACGACGAAAGTCCGTC ((((((....))).))) | -29.9 kcal/mol | 53.4 °C |
| GCTCTGCGAAAGCAATGC ((..(((....)))..)) | -10.5 kcal/mol | 31.6 °C |
| CGGCTCCGGAAACGGCCG (((..(((....)))))) | -27.1 kcal/mol | 50.3 °C |
| GAACGTGGAAACGTGTTC ((((..(....)..)))) | -14.9 kcal/mol | 37.5 °C |
| GGTGACACGAAAGTGACC (((..(((....)))))) | -15.8 kcal/mol | 38.1 °C |
| GATCGACAATCGATC ((((((...)))))) | -29.4 kcal/mol | 46.6 °C |
| GAGCTTGGAAACAAGCCC (.(((((....))))).) | -13.2 kcal/mol | 42.8 °C |
| CGGCCGGAAACGGCTCCG ((((((....)))..))) | -8.35 kcal/mol | 33.7 °C |
| GATCAAGGGCTTGATC ((((((....)))))) | -34.6 kcal/mol | 46.7 °C |
| GATCCCGATCGGGATC ((((((....)))))) | -50.5 kcal/mol | 62.3 °C |
| GAAGGCGAAAGCCATTC ((((((....))).))) | -10.4 kcal/mol | 39.7 °C |
| GCTCTGAAAAGAGC (((((....))))) | -21.6 kcal/mol | 57.8 °C |
| GATCATAGTTATGATC ((((((....)))))) | -40 kcal/mol | 48.2 °C |
| GACTGTGGAAACGCAGTC (((((.(....).))))) | -31.7 kcal/mol | 51.9 °C |

| Sequence | folding enthalpy [1] | Tm [2] |
| --- | --- | --- |
| GCCCGGCGAAAGCCCTGC ((..(((....)))..)) | -8.41 kcal/mol | 30.7 °C |
| GTACTCGGAAACGAGCAC ((.((((....)))).)) | -19.3 kcal/mol | 48.6 °C |
| GGCATGTCGAAAGACGCC (((..(((....)))))) | -25.2 kcal/mol | 52.1 °C |
| GATCCATGTTGGATC ((((((...)))))) | -36.8 kcal/mol | 52 °C |
| GACGGAGGAAACTCCACC (..((((....))))..) | -10.4 kcal/mol | 26.4 °C |
| GGTGACGAAAGTCGCACC ((((((....)))..))) | -13.9 kcal/mol | 45.6 °C |
| GCCGAAACGAAAGTTGGC (((..(((....)))))) | -22.3 kcal/mol | 48 °C |
| GATCCGTGCCCGGATC ((((((....)))))) | -50.9 kcal/mol | 56.6 °C |
| GGTAACGAAAGTTCTACC ((((((....)))..))) | -13.9 kcal/mol | 28.2 °C |
| GCCAGCTCGAAAGAGGGC (((..(((....)))))) | -24.5 kcal/mol | 45 °C |
| GAGCCACCGAAAGGTCTC (((..(((....)))))) | -12.2 kcal/mol | 29.7 °C |
| GCGTCTCGAAAGAGTCGC (((.(((....))).))) | -38.1 kcal/mol | 58.1 °C |
| GGTGTGCGAAAGCAGACC (((.(((....))).))) | -33.9 kcal/mol | 64.4 °C |
| GCTATGCGAAAGCATTGC ((.((((....)))).)) | -30.2 kcal/mol | 60.3 °C |
| GACCTCCGAAAGGATGTC (((.(((....))).))) | -32.4 kcal/mol | 47.3 °C |
| GCACGAGGAAACTCATGC (((.(((....))).))) | -28.8 kcal/mol | 41.2 °C |
| GCTCGGCGAAAGCCTAGC (((.(((....))).))) | -40.8 kcal/mol | 52.8 °C |
| GCCAGAGGAAACTCTAGC ((.((((....)))).)) | -17.3 kcal/mol | 34.1 °C |
| GACTAAACGAAAGTTGTC (((..(((....)))))) | -19.6 kcal/mol | 34.9 °C |
| GATCACGTGGTGATC ((((((...)))))) | -46.3 kcal/mol | 56.5 °C |
| GATCAGAAGCCTGATC ((((((....)))))) | -31.7 kcal/mol | 47.1 °C |
| GTTCGAGGAAACTTGAGC (.((.((....)).)).) | -20.3 kcal/mol | 29.9 °C |
| GATCTTAGGTAAGATC ((((((....)))))) | -30.1 kcal/mol | 42.6 °C |
